Measurements pooled from the literature.
Compare with care: the assays were run in different laboratories.
Target: Vasopressin V1a receptor (AVPR1A, Homo sapiens, UniProt P37288)

| SMILES | assay | setting | endpoint | result |
| --- | --- | --- | --- | --- |
| O=C(Nc1cccnn1)N1CCN([C@@H]2CCOc3cc(C(F)(F)F)ccc32)CC1 | ligand displacement | 20 µM | inhibition | 5% |
| COc1ccc(S(=O)(=O)N2CCCCC2)cc1C | ligand displacement, radioligand | 10 µM | inhibition | < 30% |
| CCN(CC)CCCC[C@H](NC(=O)[C@H](CC(C)C)NC(=O)[C@H](C)NC(=O)[C@H](Cc1ccccc1)NC(=O)c1ccc(C(C)(C)C)cc1)C(=O)N[C@@H](CO)C(=O)OC | ligand displacement, radioligand | 10 µM | remaining binding | 14.6% |
| COCc1c(-c2cc3cc(C)cc(OC)c3s2)c2c(N)ncnn2c1CN1CCNC(=O)C1 | ligand displacement, radioligand | 10 µM | inhibition | -11% |
| C[C@H](C(=O)N[C@H]1COc2ccccc2[C@@H]1S(C)(=O)=O)c1ccc(F)cc1 | cell-free assay | 10 µM | inhibition | -23% |
| Nc1ncc(-c2nc(N3CCOCC3)nc(N3CCOCC3)n2)c(C(F)F)n1 | cell-free assay, radioligand | 10 µM | remaining signal | 104% |
| Clc1ccc2c(C3CCN(CCc4c[nH]c5ccccc45)CC3)c[nH]c2c1 | ligand displacement, radioligand | 10 µM | inhibition | 2% |
| c1ccc(C(NCCNC(c2ccccc2)c2ccccc2)c2ccccc2)cc1 | cell-free assay | 10 µM | inhibition | -1% |
| CN(CCN1CCC(OC(=O)Nc2ccccc2-c2ccccc2)CC1)C(=O)c1ccc(CN2CCC(C(N)=O)CC2)cc1 | ligand displacement, radioligand | 1 µM | inhibition | 5% |
